# Data published in ChEMBL document CHEMBL6114938, “Design, synthesis, and biological evaluation of pyrazole-ciprofloxacin hybrids as antibacterial and antibiofilm agents against Staphylococcus aureus” (RSC Med Chem, 2025).
# The source made the active and inactive calls. The rule behind the calls is not given here.
# Experiments:
# Staphylococcus aureus [1] = experiment: Antibacterial activity against Staphylococcus aureus ATCC 29213 assessed as inhibition of bacterial growth incubated for 18 to 24 hrs by two-fold serial dilution method; format: functional; conditions: time 18-24 hrs
# Outline: (§1)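 Broth microdilution in cation-adjusted Mueller Hinton broth with two-fold serial dilutions. Inoculum came from overnight cultures on Mueller Hinton agar, set to OD600 0.08-0.1 and diluted 100-fold, then added 1:1 to the compound wells. Plates were incubated at 37 °C for 18-24 h and read visually. MIC is the lowest concentration with no turbidity.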
# Pseudomonas aeruginosa = experiment: Antibacterial activity against Pseudomonas aeruginosa PAO1 ATCC 15692 assessed as inhibition of bacterial growth incubated for 18 to 24 hrs by two-fold serial dilution method; format: functional; conditions: time 18-24 hrs; outline: as §1
# [2] = tested on: Mycobacterium tuberculosis; experiment: Antimycobacterial activity against Mycobacterium tuberculosis H37Ra ATCC 25177 assessed as inhibition of bacterial growth incubated for 10 days by liquid broth microdilution method; format: functional; conditions: H37Ra ATCC 25177, 240 h, time 10 day
# Outline: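 Log-phase H37Ra (OD₆₀₀ 0.4–0.6) was grown in 7H9 with D-pantothenic acid, amino acids, 0.2% glycerol, 0.05% Tween 80 and 10% ADS, then diluted to OD₆₀₀ 0.005 (1.0×10⁶ CFU/ml). Compounds were two-fold serially diluted in 7H9, and plates were incubated for 10 days at 37 °C in 5% CO₂. MIC was the lowest concentration without visible turbidity.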
# Staphylococcus aureus [3] = experiment: Antibacterial activity against one-step ciprofloxacin resistant mutant of Staphylococcus aureus ATCC 29213 assessed as inhibition of bacterial growth by liquid broth microdilution assay; format: functional
# Outline: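 One-step ciprofloxacin-resistant mutants were raised by plating log-phase cells adjusted to 10¹⁰ CFU/ml on ciprofloxacin-containing Mueller-Hinton agar for 48 h at 37 °C, then passaging picked colonies on ciprofloxacin plates. Mutants with a more than eightfold rise in ciprofloxacin MIC were kept. MIC was read by broth microdilution: two-fold dilutions in cation-adjusted MHB, and inoculum of OD₆₀₀ 0.08–0.1 diluted hundredfold. Plates ran 18–24 h at 37 °C, and MIC was the lowest concentration with no visible turbidity.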
# Staphylococcus aureus [4] = experiment: Antibiofilm activity against Staphylococcus aureus ATCC 29213 assessed as inhibition of biofilm formation incubated for 24 hrs by crystal violet staining based analysis; format: functional
# Outline: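 Biofilm formation assay with inoculum at OD600 0.015 from overnight culture. Twelve two-fold dilutions (128 to 0.06 µg/ml) were made in MHB with 2% sucrose in flat-bottom polystyrene wells and incubated at 37 °C for 24 h. Wells were washed with PBS pH 7.4, fixed with methanol, stained with 0.1% crystal violet, eluted with 95% ethanol and read at A595. MBIC50 is the lowest concentration giving ≥50% inhibition versus untreated culture.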
# [5] = Cytotoxicity against human HepG2 cells assessed as reduction in cell viability incubated for 48 hrs by MTT assay; format: toxicity, cell-based
# Outline: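 MTT viability assay in HepG2 cells seeded at 1000-4000 per well and allowed to adhere overnight. Compounds were tested at 1000-0.78 µg/mL for 48 h in fresh medium. MTT 0.5 mg/mL was added for 4 h at 37 °C, formazan was dissolved in DMSO, and absorbance was read at 570 nm.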
# Staphylococcus aureus [6] = experiment: Antibacterial activity against methicillin-resistant Staphylococcus aureus assessed as inhibition of bacterial growth; format: functional
# [7] = tested on: Mycobacterium tuberculosis; experiment: Antimycobacterial activity against Mycobacterium tuberculosis H37Rv ATCC 27294 assessed as inhibition of bacterial growth incubated for 7 days by broth microdilution assay; format: functional; conditions: H37Rv ATCC 27294, 168 h, time 7 day
# Staphylococcus aureus [8] = experiment: Potency index, ratio of ciprofloxacin MIC to test compound MIC for antibacterial activity against Staphylococcus aureus ATCC 29213; format: functional
# Staphylococcus aureus [9] = experiment: Bactericidal activity against Staphylococcus aureus ATCC 29213 assessed as log reduction in bacterial load at 4X to 8XMIC measured within 9 hrs by time-kill kinetics analysis; format: functional
# Outline: (§2)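 Time-kill: log-phase cultures at OD600 0.005 were exposed to 1×, 4× and 8× MIC at 37 °C. Viable counts (CFU/ml) were taken by plating 10-fold serial dilutions at 2, 4, 6, 8, 10 and 24 h. Curves plot log10 CFU/ml against time over 24 h.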
# Staphylococcus aureus [10] = experiment: Ratio of MIC for antibacterial activity against Staphylococcus aureus ATCC 29213 to MBIC50 for antibiofilm activity against Staphylococcus aureus ATCC 29213; format: functional
# Staphylococcus aureus [11] = experiment: Bactericidal activity against Staphylococcus aureus ATCC 29213 assessed as log reduction in bacterial load at 1XMIC measured within 9 hrs by time-kill kinetics analysis; format: functional; outline: as §2
# Staphylococcus aureus [12] = experiment: Bactericidal activity against Staphylococcus aureus ATCC 29213 assessed as log reduction in bacterial load at 4X to 8XMIC measured within 3 hrs by time-kill kinetics analysis; format: functional; outline: as §2
# [13] = target: DNA gyrase (Escherichia coli) (UniProt P0AES6+P0AES4); experiment: Inhibition of Escherichia coli DNA gyrase assessed as reduction in supercoiled state of plasmid using pUC19 plasmid DNA as substrate at 8XMIC incubated for 90 mins by gel electrophoresis analysis; format: protein-complex assay
# Staphylococcus aureus [14] = experiment: Potency index, ratio of ciprofloxacin MBIC50 to test compound MBIC50 for antibiofilm activity against Staphylococcus aureus ATCC 29213; format: functional
# Staphylococcus aureus [15] = experiment: Antibacterial activity against Staphylococcus aureus NCTC 4163 assessed as inhibition of bacterial growth incubated for 18 hrs by twofold microdilution method; format: functional
# Staphylococcus aureus [16] = experiment: Antibacterial activity against Staphylococcus aureus ATCC 25923 assessed as inhibition of bacterial growth incubated for 18 hrs by twofold microdilution method; format: functional
# Staphylococcus aureus [17] = experiment: Antibacterial activity against Staphylococcus aureus ATCC 6538 assessed as inhibition of bacterial growth incubated for 18 hrs by twofold microdilution method; format: functional
# Staphylococcus aureus [18] = experiment: Antibacterial activity against Staphylococcus aureus ATCC 29213 assessed as inhibition of bacterial growth incubated for 18 hrs by twofold microdilution method; format: functional
# Escherichia coli = experiment: Antibacterial activity against Escherichia coli ATCC 25922 assessed as inhibition of bacterial growth incubated for 18 hrs by twofold microdilution method; format: functional
# Staphylococcus aureus [19] = experiment: Bactericidal activity against Staphylococcus aureus ATCC 29213 assessed as bacterial killing at 8XMIC measured within 6 hrs by time-kill kinetics analysis; format: functional, organism-based; outline: as §2
Structure (SMILES),MIC (Staphylococcus aureus [1]) [µg/mL],MIC (Pseudomonas aeruginosa) [µg/mL],MIC [2] [µg/mL],further results
O=C(CN1CCN(c2cc3c(cc2F)c(=O)c(C(=O)O)cn3C2CC2)CC1)Nc1ccc(-n2ccc(-c3ccc4c(c3)OCO4)n2)cc1,0.5,64,32,MIC (Staphylococcus aureus [3]): 32 µg/mL; MBIC50 (Staphylococcus aureus [4]): 1.84 µg/mL; CC50 at 48 h [5]: > 1000 µg/mL
O=C(CN1CCN(c2cc3c(cc2F)c(=O)c(C(=O)O)cn3C2CC2)CC1)Nc1ccc(-n2ccc(-c3cc4ccccc4o3)n2)cc1,1,32,2,–
O=C(CN1CCN(c2cc3c(cc2F)c(=O)c(C(=O)O)cn3C2CC2)CC1)Nc1ccc(-n2ccc(-c3ccc(Cl)cc3)n2)cc1,1,128,64,–
O=C(O)c1cn(C2CC2)c2cc(N3CCNCC3)c(F)cc2c1=O [CIPROFLOXACIN],0.25,0.06,–,MIC (Staphylococcus aureus [3]): 2 µg/mL; MBIC50 (Staphylococcus aureus [4]): 1.06 µg/mL
O=C(O)c1ccc(-c2nn(-c3ccc(C(F)(F)F)cc3)cc2CNc2ccc(Br)c(C(F)(F)F)c2)cc1,–,–,–,MIC (Staphylococcus aureus [6]): < 1 µg/mL
Cc1cc(-c2ccn(-c3ccc(NC(=O)CN4CCN(c5cc6c(cc5F)c(=O)c(C(=O)O)cn6C5CC5)CC4)cc3)n2)ccc1F,16,128,4,–
O=C(CN1CCN(c2cc3c(cc2F)c(=O)c(C(=O)O)cn3C2CC2)CC1)Nc1ccc(-n2ccc(-c3ccc4ccccc4c3)n2)cc1,1,2,1,–
O=C(Nc1ccc(-n2ccc(-c3cc4ccccc4o3)n2)cc1)c1cc([N+](=O)[O-])cc([N+](=O)[O-])c1,–,–,–,MIC [7]: 0.03 µg/mL
O=C(CN1CCN(c2cc3c(cc2F)c(=O)c(C(=O)O)cn3C2CC2)CC1)Nc1ccc(-n2ccc(-c3ccc(F)cc3)n2)cc1,0.125,32,1,Ratio (Staphylococcus aureus [8]): 2; MIC (Staphylococcus aureus [3]): 8 µg/mL; MBIC50 (Staphylococcus aureus [4]): 2.7 µg/mL; CC50 at 48 h [5]: > 1000 µg/mL
O=C(CN1CCN(c2cc3c(cc2F)c(=O)c(C(=O)O)cn3C2CC2)CC1)Nc1ccc(-n2ccc(-c3ccc(Cl)cc3Cl)n2)cc1,16,> 128,64,–
COc1ccc(-c2ccn(-c3ccc(NC(=O)CN4CCN(c5cc6c(cc5F)c(=O)c(C(=O)O)cn6C5CC5)CC4)cc3)n2)cc1OC,0.125,128,16,Ratio (Staphylococcus aureus [8]): 2; MIC (Staphylococcus aureus [3]): 0.25 µg/mL; MBIC50 (Staphylococcus aureus [4]): 0.3 µg/mL; Activity (Staphylococcus aureus [9]): >=3 log10CFU/ml; CC50 at 48 h [5]: ≥ 592 µg/mL
Cc1ccc(-c2ccn(-c3ccc(NC(=O)CN4CCN(c5cc6c(cc5F)c(=O)c(C(=O)O)cn6C5CC5)CC4)cc3)n2)cc1,8,128,32,–
COc1ccc(-c2ccn(-c3ccc(NC(=O)CN4CCN(c5cc6c(cc5F)c(=O)c(C(=O)O)cn6C5CC5)CC4)cc3)n2)cc1,4,32,8,–
COc1ccccc1-c1ccn(-c2ccc(NC(=O)CN3CCN(c4cc5c(cc4F)c(=O)c(C(=O)O)cn5C4CC4)CC3)cc2)n1,0.125,64,4,Ratio (Staphylococcus aureus [8]): 2; MIC (Staphylococcus aureus [3]): 0.125 µg/mL; MBIC50 (Staphylococcus aureus [4]): 0.02 µg/mL; Ratio (Staphylococcus aureus [10]): 6; Activity (Staphylococcus aureus [11]): >=3 log10CFU/ml; Activity (Staphylococcus aureus [12]): >=3 log10CFU/ml; CC50 at 48 h [5]: > 1000 µg/mL; inhibition [13]: Active; Ratio (Staphylococcus aureus [14]): 50
O=C(O)c1cn(C2CC2)c2cc(N3CCN(C(=O)CCl)CC3)c(F)cc2c1=O,–,–,–,MIC (Staphylococcus aureus [15]): 0.1 µg/mL; MIC (Staphylococcus aureus [16]): 0.1 µg/mL; MIC (Staphylococcus aureus [17]): 0.1 µg/mL; MIC (Staphylococcus aureus [18]): 0.1 µg/mL; MIC (Escherichia coli): 0.1 µg/mL
O=C(CN1CCN(c2cc3c(cc2F)c(=O)c(C(=O)O)cn3C2CC2)CC1)Nc1ccc(-n2ccc(-c3ccccc3)n2)cc1,0.125,8,0.5,Ratio (Staphylococcus aureus [8]): 2; MIC (Staphylococcus aureus [3]): 0.5 µg/mL; MBIC50 (Staphylococcus aureus [4]): 0.27 µg/mL; Activity (Staphylococcus aureus [19]): Active; CC50 at 48 h [5]: > 1000 µg/mL
COc1cc(OC)c(-c2cc(-c3cn(-c4ccccc4)nc3-c3ccccc3)[nH]c(=N)n2)cc1OC,–,–,–,MIC (Staphylococcus aureus [6]): 521 µM
O=C(CN1CCN(c2cc3c(cc2F)c(=O)c(C(=O)O)cn3C2CC2)CC1)Nc1ccc(-n2ccc(-c3cccc(Cl)c3)n2)cc1,8,64,8,–
COc1cc(-c2ccn(-c3ccc(NC(=O)CN4CCN(c5cc6c(cc5F)c(=O)c(C(=O)O)cn6C5CC5)CC4)cc3)n2)cc(OC)c1OC,0.125,32,0.5,Ratio (Staphylococcus aureus [8]): 2; MIC (Staphylococcus aureus [3]): 1 µg/mL; MBIC50 (Staphylococcus aureus [4]): 0.52 µg/mL; CC50 at 48 h [5]: > 1000 µg/mL
CC/C(=C(\c1ccccc1)c1ccc(OCCN(C)C)cc1)c1ccccc1 [TAMOXIFEN],–,–,–,CC50 at 48 h [5]: 3.7 µg/mL
NNC(=O)c1ccncc1 [ISONIAZID],–,–,0.034,–
O=C(CN1CCN(c2cc3c(cc2F)c(=O)c(C(=O)O)cn3C2CC2)CC1)Nc1ccc(-n2ccc(-c3ccccc3Cl)n2)cc1,1,16,4,–
COc1cccc(-c2ccn(-c3ccc(NC(=O)CN4CCN(c5cc6c(cc5F)c(=O)c(C(=O)O)cn6C5CC5)CC4)cc3)n2)c1,1,32,4,–
O=C(CN1CCN(c2cc3c(cc2F)c(=O)c(C(=O)O)cn3C2CC2)CC1)Nc1ccc(-n2ccc(-c3ccc(Br)cc3)n2)cc1,32,128,16,–
